In ChEMBL document CHEMBL5678806, “NMS-P937, an orally available, specific small-molecule polo-like kinase 1 inhibitor with antitumor activity in solid and hematologic malignancies” (Mol Cancer Ther, 2012):

What was measured:
[1] = molecular target: Proto-oncogene tyrosine-protein kinase Src (Homo sapiens) (UniProt P12931); assay: Inhibition of N-Terminal His6-tagged recombinant full-length human c-SRC expressed in Sf21 cells assessed as residual activity at 0.1 uM relative to control
[2] = molecular target: Mitogen-activated protein kinase 1 (Homo sapiens, UniProt P28482); assay: Inhibition of ERK2 (unknown origin) in presence of [gamma-33P]ATP
[3] = AUC in Sprague-Dawley rat at 10 mg/kg, po by LC-MS analysis; format: ADME, organism-based; settings: in vivo
NCI-H146 = assay: Antiproliferative activity against human NCI-H146 cells assessed as inhibition of cell growth incubated for 72 hrs by cell-titer glo assay; format: functional, cell-based; settings: NCI-H146, 72 h
In short: (§1)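 Cells from ATCC or ECACC, kept in supplier-recommended medium with 1% penicillin-streptomycin at 37°C, 5% CO₂. Seeded at 10,000–30,000/cm² (adherent) or 100,000/mL (nonadherent) in medium with 10% fetal calf serum. Dosed after 24 h in duplicate with serial dilutions. Viable cells read by CellTiter-Glo 72 h later. IC50 from sigmoidal fit. At least two independent experiments.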

COLO 205 = assay: Antiproliferative activity against human COLO 205 cells assessed as inhibition of cell growth incubated for 72 hrs by cell-titer glo assay; format: functional, cell-based; settings: COLO 205, 72 h
In short: (§2)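 Cells seeded 10,000–30,000/cm² (adherent) or 100,000/mL (suspension) in medium with 10% fetal calf serum; after 24 h treated in duplicate with serial dilutions for 72 h. Viable cells read by CellTiter-Glo luminescence; IC50 from sigmoidal fit; at least two independent experiments.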

[4] = Antiproliferative activity against human GM14788 cells assessed as inhibition of cell growth incubated for 72 hrs by cell-titer glo assay; format: functional, cell-based; settings: GM14788, 72 h
In short: (§3)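 Cells seeded at 10,000–30,000/cm² (adherent) or 100,000/mL (nonadherent) in medium with 10% fetal calf serum; after 24 h, treated in duplicate with serial dilutions for 72 h. Viable cell number read by CellTiter-Glo luminescence; IC50 from sigmoidal fit; at least two independent experiments.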

CAPAN-1 = assay: Antiproliferative activity against human CAPAN-1 cells assessed as inhibition of cell growth incubated for 72 hrs by cell-titer glo assay; format: functional, cell-based; settings: CAPAN-1, 72 h; in short: as §2
[5] = molecular target: Dual specificity tyrosine-phosphorylation-regulated kinase 2 (Homo sapiens) (UniProt Q92630); assay: Inhibition of 6His-tagged recombinant full-length human DYRK2 expressed in baculovirus infected Sf21 cells assessed as residual activity at 1 uM relative to control
[6] = molecular target: Macrophage-stimulating protein receptor (Homo sapiens) (UniProt Q04912); assay: Inhibition of N-terminal GST-tagged recombinant human Ron (983 to end residues) expressed in baculovirus infected Sf21 cells assessed as residual activity at 1 uM relative to control
SET-2 = assay: Antiproliferative activity against human SET2 cells assessed as inhibition of cell growth incubated for 72 hrs by cell-titer glo assay; format: functional, cell-based; settings: SET-2, 72 h; in short: as §1
[7] = molecular target: Serine/threonine-protein kinase PLK3 (Homo sapiens) (UniProt Q9H4B4); assay: Inhibition of PLK3 (unknown origin) at 10 micromol/L in presence of [gamma-33P]ATP relative to control; settings: dose 10.0 µmol/L
[8] = molecular target: RAF proto-oncogene serine/threonine-protein kinase (Homo sapiens) (UniProt P04049); assay: Inhibition of N-terminal GST-tagged recombinant human c-RAF (306 to 648 residues) expressed in Sf9 cells assessed as residual activity at 0.1 uM relative to control
[9] = molecular target: MAP kinase-activated protein kinase 5 (Homo sapiens) (UniProt Q8IW41); assay: Inhibition of N-terminal His6-tagged recombinant human full-length PRAK expressed in baculovirus infected Sf21 cells assessed as residual activity at 0.1 uM relative to control
SW48 = assay: Antiproliferative activity against human SW48 cells assessed as inhibition of cell growth incubated for 72 hrs by cell-titer glo assay; format: functional, cell-based; settings: SW48, 72 h
[10] = molecular target: CDC7/DBF4 (Cell division cycle 7-related protein kinase/Activator of S phase kinase) (Homo sapiens, UniProt O00311); assay: Inhibition of CDC7/DBF4 (unknown origin) in presence of [gamma-33P]ATP; format: protein-complex assay
LCLC-97TM1 = assay: Antiproliferative activity against human LCLC-97TM1 cells assessed as inhibition of cell growth incubated for 72 hrs by cell-titer glo assay; format: functional, cell-based; settings: LCLC-97TM1, 72 h; in short: as §3
[11] = molecular target: Insulin receptor-related protein (Homo sapiens) (UniProt P14616); assay: Inhibition of N-terminal 6His-tagged recombinant human IRR (944 to 1266 residues) expressed in baculovirus infected Sf21 cells assessed as residual activity at 0.1 uM relative to control
BXPC-3 = assay: Antiproliferative activity against human BXPC-3 cells assessed as inhibition of cell growth incubated for 72 hrs by cell-titer glo assay; format: functional, cell-based; settings: BXPC-3, 72 h; in short: as §2
NALM-6 = assay: Antiproliferative activity against human NALM-6 cells assessed as inhibition of cell growth incubated for 72 hrs by cell-titer glo assay; format: functional, cell-based; settings: NALM-6, 72 h; in short: as §1
MDA-MB-435S = assay: Antiproliferative activity against human MDA-MB-435S cells assessed as inhibition of cell growth incubated for 72 hrs by cell-titer glo assay; format: functional, cell-based; in short: as §3
SKM-1 = assay: Antiproliferative activity against human SKM-1 cells assessed as inhibition of cell growth incubated for 72 hrs by cell-titer glo assay; format: functional, cell-based; settings: SKM-1, 72 h
LNCaP = assay: Antiproliferative activity against human LNCaP cells assessed as inhibition of cell growth incubated for 72 hrs by cell-titer glo assay; format: functional, cell-based; in short: as §3
NCI-H1437 = assay: Antiproliferative activity against human NCI-H1437 cells assessed as inhibition of cell growth incubated for 72 hrs by cell-titer glo assay; format: functional, cell-based; settings: NCI-H1437, 72 h; in short: as §1
[12] = molecular target: Angiopoietin-1 receptor (Homo sapiens) (UniProt Q02763); assay: Inhibition of N-terminal His6-tagged recombinant human Tie2 (771 to end residues) expressed in baculovirus infected Sf21 cells assessed as residual activity at 0.1 uM relative to control
BT-549 = assay: Antiproliferative activity against human BT-549 cells assessed as inhibition of cell growth incubated for 72 hrs by cell-titer glo assay; format: functional, cell-based; settings: BT-549, 72 h; in short: as §2
RPMI-8226 = assay: Antiproliferative activity against human RPMI-8226 cells assessed as inhibition of cell growth incubated for 72 hrs by cell-titer glo assay; format: functional, cell-based; settings: RPMI-8226, 72 h; in short: as §1
[13] = Antiproliferative activity against human A2780cis cells assessed as inhibition of cell growth incubated for 72 hrs by cell-titer glo assay; format: functional, cell-based; in short: as §2
1A9/ptx-22 = assay: Antiproliferative activity against human 1A9/ptx-22 cells assessed as inhibition of cell growth incubated for 72 hrs by cell-titer glo assay; format: functional, cell-based; settings: 1A9/ptx-22, 72 h; in short: as §2
U2OS = assay: Effect on cell morphology in human U2OS cells assessed as increased number of rounded cells at 1 uM by time lapse microscopy analysis; format: functional, cell-based; settings: time lower […], time upper 48.0 hrs, TDE = time-dependent effect
[14] = molecular target: Tyrosine-protein kinase Lyn (Homo sapiens, UniProt P07948); assay: Inhibition of N-terminal his6-tagged recombinant full-length human Lyn expressed in Sf21 cells assessed as residual activity at 0.1 uM relative to control
Chain of Tyrosine-protein kinase Lyn (P07948 2-512 limits assumed): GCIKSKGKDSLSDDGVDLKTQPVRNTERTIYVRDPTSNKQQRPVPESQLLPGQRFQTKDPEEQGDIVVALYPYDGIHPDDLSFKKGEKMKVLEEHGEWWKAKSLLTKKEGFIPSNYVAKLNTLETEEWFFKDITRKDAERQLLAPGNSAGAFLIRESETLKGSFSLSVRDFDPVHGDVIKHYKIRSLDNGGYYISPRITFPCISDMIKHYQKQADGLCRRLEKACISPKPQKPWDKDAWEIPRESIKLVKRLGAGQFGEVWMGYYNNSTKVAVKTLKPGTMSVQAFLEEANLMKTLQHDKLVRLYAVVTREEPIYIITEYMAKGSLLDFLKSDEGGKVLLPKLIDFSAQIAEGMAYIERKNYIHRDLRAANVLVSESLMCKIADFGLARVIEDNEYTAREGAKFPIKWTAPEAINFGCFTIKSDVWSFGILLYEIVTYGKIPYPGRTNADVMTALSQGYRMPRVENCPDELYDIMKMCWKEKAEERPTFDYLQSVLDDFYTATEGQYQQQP

Chain of Proto-oncogene tyrosine-protein kinase Src (Homo sapiens) (P12931 2-536 limits assumed): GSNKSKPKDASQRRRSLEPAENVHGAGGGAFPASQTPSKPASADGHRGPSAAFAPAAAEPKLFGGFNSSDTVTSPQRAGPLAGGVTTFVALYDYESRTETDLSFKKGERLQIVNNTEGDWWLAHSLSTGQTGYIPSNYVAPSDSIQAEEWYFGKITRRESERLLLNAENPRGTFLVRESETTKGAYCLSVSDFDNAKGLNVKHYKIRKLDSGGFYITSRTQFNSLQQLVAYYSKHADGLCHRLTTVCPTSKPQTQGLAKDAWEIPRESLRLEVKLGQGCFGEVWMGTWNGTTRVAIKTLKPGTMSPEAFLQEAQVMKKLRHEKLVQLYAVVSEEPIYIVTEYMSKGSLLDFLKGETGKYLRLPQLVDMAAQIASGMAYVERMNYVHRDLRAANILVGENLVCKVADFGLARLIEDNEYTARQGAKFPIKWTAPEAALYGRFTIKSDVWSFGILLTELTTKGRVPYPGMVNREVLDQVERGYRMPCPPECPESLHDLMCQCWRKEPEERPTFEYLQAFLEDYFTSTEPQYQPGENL
Chain of CDC7/DBF4 (Cell division cycle 7-related protein kinase/Activator of S phase kinase) (Q9UBU7 whole entry): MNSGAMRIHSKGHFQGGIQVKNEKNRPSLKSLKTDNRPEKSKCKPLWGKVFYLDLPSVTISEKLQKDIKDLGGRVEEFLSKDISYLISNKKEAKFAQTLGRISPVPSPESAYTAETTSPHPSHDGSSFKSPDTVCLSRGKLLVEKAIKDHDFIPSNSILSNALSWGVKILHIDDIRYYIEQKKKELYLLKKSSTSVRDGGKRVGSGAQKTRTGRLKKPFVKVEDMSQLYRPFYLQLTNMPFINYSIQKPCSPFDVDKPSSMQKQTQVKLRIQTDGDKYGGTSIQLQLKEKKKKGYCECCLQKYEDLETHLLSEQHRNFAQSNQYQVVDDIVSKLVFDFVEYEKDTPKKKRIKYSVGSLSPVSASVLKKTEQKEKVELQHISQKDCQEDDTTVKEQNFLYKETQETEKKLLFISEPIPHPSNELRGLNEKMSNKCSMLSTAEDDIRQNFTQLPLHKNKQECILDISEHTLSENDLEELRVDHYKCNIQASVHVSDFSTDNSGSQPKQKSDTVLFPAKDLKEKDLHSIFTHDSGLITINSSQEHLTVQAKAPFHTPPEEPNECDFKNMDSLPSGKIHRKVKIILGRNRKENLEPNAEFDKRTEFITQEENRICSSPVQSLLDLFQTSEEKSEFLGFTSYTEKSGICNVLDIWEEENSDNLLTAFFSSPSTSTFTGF
Chain of CDC7/DBF4 (Cell division cycle 7-related protein kinase/Activator of S phase kinase) (O00311 whole entry): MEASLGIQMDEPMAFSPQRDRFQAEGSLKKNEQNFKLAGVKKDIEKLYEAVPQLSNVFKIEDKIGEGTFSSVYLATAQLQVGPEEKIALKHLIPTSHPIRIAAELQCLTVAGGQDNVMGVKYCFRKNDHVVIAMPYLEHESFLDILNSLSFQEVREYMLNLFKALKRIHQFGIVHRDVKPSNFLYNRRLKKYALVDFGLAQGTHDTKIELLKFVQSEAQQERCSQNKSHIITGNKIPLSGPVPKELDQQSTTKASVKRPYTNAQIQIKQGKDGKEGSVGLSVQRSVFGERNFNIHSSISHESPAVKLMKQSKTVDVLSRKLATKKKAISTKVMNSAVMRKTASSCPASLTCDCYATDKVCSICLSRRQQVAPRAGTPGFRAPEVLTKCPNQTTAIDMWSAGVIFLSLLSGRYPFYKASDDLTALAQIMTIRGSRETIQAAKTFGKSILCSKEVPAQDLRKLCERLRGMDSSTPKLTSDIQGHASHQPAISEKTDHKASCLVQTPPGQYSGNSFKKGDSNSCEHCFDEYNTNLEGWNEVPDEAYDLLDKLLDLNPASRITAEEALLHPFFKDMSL
Chain of Macrophage-stimulating protein receptor (Homo sapiens) (Q04912 25-304 limits assumed): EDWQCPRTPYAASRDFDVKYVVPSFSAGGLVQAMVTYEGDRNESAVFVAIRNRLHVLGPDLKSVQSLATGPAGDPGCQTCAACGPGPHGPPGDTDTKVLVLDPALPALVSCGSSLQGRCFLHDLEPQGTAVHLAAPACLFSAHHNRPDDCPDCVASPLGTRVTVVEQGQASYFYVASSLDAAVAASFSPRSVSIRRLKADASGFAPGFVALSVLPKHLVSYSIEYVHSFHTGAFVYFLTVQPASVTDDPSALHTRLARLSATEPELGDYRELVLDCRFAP
Chain of Macrophage-stimulating protein receptor (Homo sapiens) (Q04912 310-1400 limits assumed): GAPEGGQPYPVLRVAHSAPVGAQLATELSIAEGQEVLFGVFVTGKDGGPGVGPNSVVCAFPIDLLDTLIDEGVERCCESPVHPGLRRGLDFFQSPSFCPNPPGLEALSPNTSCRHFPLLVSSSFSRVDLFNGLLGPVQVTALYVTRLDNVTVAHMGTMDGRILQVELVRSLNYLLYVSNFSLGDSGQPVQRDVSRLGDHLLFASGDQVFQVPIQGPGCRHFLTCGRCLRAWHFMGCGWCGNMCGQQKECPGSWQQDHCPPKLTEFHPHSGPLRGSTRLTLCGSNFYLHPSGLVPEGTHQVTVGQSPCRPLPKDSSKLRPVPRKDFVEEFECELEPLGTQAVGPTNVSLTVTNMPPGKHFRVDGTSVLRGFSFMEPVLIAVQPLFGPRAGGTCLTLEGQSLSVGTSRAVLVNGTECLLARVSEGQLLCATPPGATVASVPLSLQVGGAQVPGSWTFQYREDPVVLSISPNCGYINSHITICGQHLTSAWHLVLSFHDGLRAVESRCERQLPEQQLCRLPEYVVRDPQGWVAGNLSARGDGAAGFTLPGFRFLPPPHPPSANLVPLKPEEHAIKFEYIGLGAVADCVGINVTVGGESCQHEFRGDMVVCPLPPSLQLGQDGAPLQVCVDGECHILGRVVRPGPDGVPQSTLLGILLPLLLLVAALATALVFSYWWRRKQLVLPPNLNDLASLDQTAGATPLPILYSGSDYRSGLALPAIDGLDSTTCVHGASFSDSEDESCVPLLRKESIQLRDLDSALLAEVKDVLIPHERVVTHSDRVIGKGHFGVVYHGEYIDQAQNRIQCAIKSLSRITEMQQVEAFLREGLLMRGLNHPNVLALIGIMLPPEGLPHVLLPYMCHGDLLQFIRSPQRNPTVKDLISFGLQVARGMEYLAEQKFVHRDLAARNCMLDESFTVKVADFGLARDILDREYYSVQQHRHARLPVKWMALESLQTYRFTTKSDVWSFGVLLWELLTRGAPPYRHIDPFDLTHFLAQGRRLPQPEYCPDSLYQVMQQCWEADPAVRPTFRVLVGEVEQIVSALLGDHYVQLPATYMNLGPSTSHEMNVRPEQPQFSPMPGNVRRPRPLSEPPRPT
Chain of Insulin receptor-related protein (Homo sapiens) (P14616 27-742 limits assumed): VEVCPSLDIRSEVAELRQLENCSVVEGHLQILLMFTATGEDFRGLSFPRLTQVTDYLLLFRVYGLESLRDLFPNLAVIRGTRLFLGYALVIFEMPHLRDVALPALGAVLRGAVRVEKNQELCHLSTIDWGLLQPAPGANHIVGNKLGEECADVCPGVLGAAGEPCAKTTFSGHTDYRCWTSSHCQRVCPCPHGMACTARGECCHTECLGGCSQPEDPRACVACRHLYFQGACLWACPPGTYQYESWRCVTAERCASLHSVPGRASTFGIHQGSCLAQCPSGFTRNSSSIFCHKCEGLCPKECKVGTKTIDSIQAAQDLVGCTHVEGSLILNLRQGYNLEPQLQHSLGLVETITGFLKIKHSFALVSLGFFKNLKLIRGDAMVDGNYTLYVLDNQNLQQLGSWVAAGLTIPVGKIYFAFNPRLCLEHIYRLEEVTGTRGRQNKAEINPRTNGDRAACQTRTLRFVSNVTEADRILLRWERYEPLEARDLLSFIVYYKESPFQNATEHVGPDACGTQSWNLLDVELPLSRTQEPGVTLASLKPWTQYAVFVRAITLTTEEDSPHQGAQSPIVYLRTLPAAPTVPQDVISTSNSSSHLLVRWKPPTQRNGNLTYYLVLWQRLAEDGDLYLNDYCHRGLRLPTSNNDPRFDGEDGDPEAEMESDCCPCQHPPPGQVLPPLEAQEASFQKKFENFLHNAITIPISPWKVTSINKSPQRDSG
Chain of Insulin receptor-related protein (Homo sapiens) (P14616 747-1297 limits assumed): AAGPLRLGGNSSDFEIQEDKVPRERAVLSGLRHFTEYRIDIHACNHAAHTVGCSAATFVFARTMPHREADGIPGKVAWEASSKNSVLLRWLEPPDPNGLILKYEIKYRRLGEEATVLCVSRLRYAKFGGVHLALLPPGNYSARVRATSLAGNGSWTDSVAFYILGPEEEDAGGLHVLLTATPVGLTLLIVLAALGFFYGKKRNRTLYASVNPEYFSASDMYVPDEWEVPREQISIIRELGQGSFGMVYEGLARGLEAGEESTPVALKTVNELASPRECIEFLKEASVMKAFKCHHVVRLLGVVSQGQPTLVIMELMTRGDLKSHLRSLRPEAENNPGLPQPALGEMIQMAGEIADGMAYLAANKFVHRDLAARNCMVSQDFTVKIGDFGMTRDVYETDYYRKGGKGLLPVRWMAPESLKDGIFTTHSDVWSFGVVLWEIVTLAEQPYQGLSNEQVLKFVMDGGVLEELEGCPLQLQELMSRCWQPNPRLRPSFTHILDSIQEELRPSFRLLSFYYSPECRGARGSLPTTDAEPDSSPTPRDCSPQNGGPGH

For `CN1CCN(c2ccc(OC(F)(F)F)c(Nc3ncc4c(n3)-c3c(c(C(N)=O)nn3CCO)CC4)c2)CC1` [ONVANSERTIB], the Activity [1] was 43%, the IC50 [2] was > 10 µM and the AUC [3] was 46.4 µM·h. For the same compound, the IC50 (NCI-H146) was 339 nM, the IC50 (COLO 205) was 32 nM and the IC50 [4] was 82 nM. It also gave an IC50 (CAPAN-1) of 237 nM, an Activity [5] of 83% and an Activity [6] of 42%. The IC50 (SET-2) was 145 nM, the inhibition [7] was 40.2% and the Activity [8] was 93%. For the same compound, the Activity [9] was 126%, the IC50 (SW48) was 32 nM and the IC50 [10] was > 10 µM. For the same compound, the IC50 (LCLC-97TM1) was 32 nM, the Activity [11] was 125% and the IC50 (BXPC-3) was 117 nM. The IC50 (NALM-6) was 61 nM, the IC50 (MDA-MB-435S) was 23 nM and the IC50 (SKM-1) was 60 nM. For the same compound, the IC50 (LNCaP) was 82 nM, the IC50 (NCI-H1437) was 39 nM and the Activity [12] was 113%. It also gave an IC50 (BT-549) of 49 nM, an IC50 (RPMI-8226) of 128 nM and an IC50 [13] of 48 nM. For the same compound, the IC50 (1A9/ptx-22) was 65 nM, the Activity (U2OS) was “Tde” and the Activity [14] was 156%.
